Here are results for 9 molecules from ChEMBL document CHEMBL1130433, “Effects of log P and phenyl ring conformation on the binding of 5-phenylhydantoins to the voltage-dependent sodium channel” (J Med Chem, 1997).

For the assay, the target named is Sodium channel alpha subunits; brain (Types I, II, III) (Rattus norvegicus, UniProt P04775+P04774+P08104). As to the kind of experiment: Inhibition of [3H]BTX-B binding to Neuronal voltage-dependent sodium channel of rat cerebral cortex synaptoneurosomes. In kind it is tissue-based. The method in brief: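 Ice-cold buffer dilution, GF/C filtration, scintillation counting. Nonspecific binding measured with 300 μM veratridine. Triplicates with a 40 μM DPH control tube. IC50 by Probit analysis, excluding points below 10% or above 90% inhibition.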
Usually IC50 stands for the concentration needed to halve the response being measured. A high value points to lower potency. `O=C1NC(=O)C2(CCCc3ccccc32)N1` (centres undefined) gave an IC50 of 851 µM. The result for `O=C1NC(=O)C2(CCc3ccccc32)N1` (centres undefined) reads 2112 µM; that for `O=C1NC(=O)C2(CCCCCc3ccccc32)N1` (centres undefined), 251 µM. Turning to `CC12C(=O)NC(=O)N1CCc1ccccc12` (centres undefined), the IC50 amounted to 250 µM.

The molecule `CCN1C(=O)NC(=O)[C@@]1(C)c1ccccc1` had an IC50 of 720 µM. The result for `CCCCC1(c2ccccc2C)NC(=O)NC1=O` (centres undefined) reads 225 µM; that for `CCCCC1(c2ccc(C)cc2)NC(=O)NC1=O` (centres undefined), 95 µM; that for `O=C1NC(=O)C2(CCCCc3ccccc32)N1` (centres undefined), 251 µM. `CCCCC1(c2cccc(C)c2)NC(=O)NC1=O` (centres undefined): the 50% inhibitory concentration (IC50) worked out at 58 µM.
